This is one part of a sample in which hits are shown more often than they occur.
HUVEC inhibit: inhibitors of HUVEC proliferation, primary screen, cell-based, 384-well. CellTiter-Glo luminescence, 72 h; hits give low values. viability, % at 10 µM (by protocol). 86,000 compounds, 1.1% hits. AID 648, 2007;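 active = viability at or below 30%; inactive = viability above 30%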;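 note: 100% = median luminescence of DMSO-only cell control wells on each plate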
PTEN del growth: growth suppression of PTEN-null HCT116, primary screen, cell-based, CellTiter-Glo; HCT116 PTEN-null viability, 60 h; hits give low values; viability, % at 10 µM; 140,000 compounds, 1.2% hits;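 active = viability at or below a set limit, 4 SD under the median of all tested compounds, cut at about 3.7% in these data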;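 note: PTEN knockout HCT116 line with beta catenin targeted HCT116 as companion control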
Lung fibro prol: antiproliferative effect on LL 47 fibroblasts – human, LL 47 cells, CellTiter-Glo luminescence, primary screen; LL 47 human lung fibroblast viability, ATP luminescence; hits give low values; viability, % at 10 µM; 85,000 compounds, 1.1% hits; AID 719, 2007;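 active = viability at or below 50% in the single dose screen; inactive = viability above 50%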;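 note: compound exposure lasted 72 h before the ATP readout; 100% = median luminescence of untreated cell-only wells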
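Test system: LL 47 human lung fibroblasts; Quantity: 1,150 cells/well; Buffer or medium: IMEM plus 15% FBS; Dosing: tenfold compound dosing solution, DMSO at 0.1%; Timing: overnight cell rest, 72 h compound treatment at 37 °C; Detection: ATP-based CellTiter-Glo luminescent readout; Read-out basis: viability percentage against median untreated-cell control; Controls: cell-only wells, no compound.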
bCat KO growth: primary screen for growth suppressors in beta-catenin knockout HCT116 cells (colon tumor, human); 140,000 compounds, 1.5% hits; viability, % at 10 µM; HCT116 beta-catenin knockout viability, CellTiter-Glo, 60 h; hits give low values;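 active = viability at or under a set limit, the compound median less 4 SD, cut at about 6% in these data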;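 note: 0% = Hyamine 1622 control at 20 µM and 100% = untreated cell control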
H69AR inhibit: proliferation blockers of H69AR lung cancer cells, primary screen, cell-based, human, 86K library. H69AR lung tumor viability, ATP luminescence, 72 h; hits give low values. viability, % at 10 µM. 85,000 compounds, 6% hits. AID 598, 2007;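 active = viability at or below 40%; inactive = viability above 40%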;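 note: multidrug resistant small cell line overexpressing MRP-1 efflux transporter; 100% = mean luminescence of untreated control wells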
* = called active by the depositor; nt = no result given.

SMILES | HUVEC inhibit | PTEN del growth | Lung fibro prol | bCat KO growth | H69AR inhibit
COc1cc(C)c(S(=O)(=O)n2ccc(C)n2)cc1C | 93.4 | 101.1 | 94.5 | 103.7 | 85.8
COc1ccccc1C1CC(c2c(-c3ccccc3)c3cc(Cl)ccc3[nH]c2=O)=NN1S(C)(=O)=O (stereo not given) | 25.9* | 1.9* | 93.6 | 2.0* | 8.3*
Cc1nc2c(c(C)c1C#N)C(=O)c1ccccc1-2 | nt | 90.6 | nt | 86.3 | nt
COc1ccc(OC)c2sc(NC(=O)CCS(=O)(=O)c3ccccc3)nc12 | 65.5 | nt | 35.8* | nt | 2.4*
COc1ccccc1-n1cnc2cc(NC(=O)c3ccco3)ccc21 | 72.8 | 32.1 | 89.3 | 37.5 | 22.2*
COC(=O)c1[nH]c2c(c1C)C(=O)CC(c1cccs1)C2 (stereo not given) | 46.3 | 14.1 | 46.8* | 10.1 | 34.0*
Cc1nn(-c2ccc(Cl)cc2)c2sc(C(=O)N3CCN(c4ccccn4)CC3)cc12 | 35.6 | 94.6 | 95.8 | 92.0 | 21.0*
CN(C)CCNC(=O)c1ccc(CS(=O)(=O)c2ccc(Br)cc2)o1 | 101.9 | nt | 98.6 | nt | 96.6
N#CCSc1nc2cc(C(=O)N3CCC(C(N)=O)CC3)ccc2c2nc3ccccc3n12 | 85.5 | 7.4 | 98.8 | 5.0* | 63.2
O=c1c(-c2cccc3ccccc23)[n+]([O-])c2ccccc2n1O | 112.0 | 72.9 | 99.7 | 83.9 | 94.0
O=S1(=O)c2ccccc2N=NN1Cc1ccc(Cl)cc1 | 20.6* | 103.0 | 6.2* | 97.3 | 1.1*
Cc1ccc(Nc2nnc(C3C(=O)N(C)C4(C)CC3c3cc(Br)ccc3O4)s2)cc1 (stereo not given) | nt | 64.3 | nt | 70.6 | nt
COc1ccc(CN(C#N)c2nc(SC)nc(N(C)C)n2)cc1 | 97.8 | 78.2 | 82.6 | 82.3 | 88.6
Cc1nc([N+](=O)[O-])c(Sc2nc3ccccc3[nH]2)n1Cc1ccccc1 | nt | 16.5 | nt | 10.7 | nt
COc1cccc(-c2nc(NCCN3CCOCC3)c3ccccc3n2)c1O | 68.3 | 41.7 | 78.7 | 38.3 | 8.3*
Cc1nc2ccc(S(=O)(=O)NC(C(=O)Nc3nccs3)C(C)C)cc2s1 (stereo not given) | 97.7 | 90.5 | 98.2 | 92.5 | 95.3
CC1=C(C(=O)NCCN2CCN(C)CC2)C2(CCC(C)CC2)OC1=O (stereo not given) | 89.4 | 93.6 | 104.5 | 96.1 | 82.0
CCOc1c(Br)ccc2c1sc1nc[nH]c(=O)c12 | 25.7* | 86.4 | 98.9 | 91.5 | 79.2
CC1CCC(NC(=O)CC(C)(C)Cc2nc3ccccc3c(=O)[nH]2)CC1 (stereo not given) | 70.6 | 81.7 | 96.7 | 78.1 | 24.6*
COc1ccc(C(=O)Oc2c(CN3CCOCC3)cc(Cl)c3cccnc23)cc1OC | 80.5 | nt | 7.2* | nt | 1.5*
Cc1cc(N2CCOCC2)nc2ccc(NC(=O)CCC(=O)N3CCCC(C)C3)cc12 (stereo not given) | nt | 101.8 | nt | 112.2 | nt
COC(=O)[C@@H]1[C@@H](C#N)C2(c3ccccc3-c3ccccc32)N(c2ccc(Cl)cc2)N1C#N | 21.0* | 86.8 | 40.1* | 95.3 | 0.2*
COC(=O)Nc1nc2ccc(C(=O)c3ccccc3)cc2[nH]1 | 36.9 | nt | 50.0 | nt | 32.9*
CSc1nc2c(c(=O)[nH]1)C(c1ccncc1)C(C(=O)OC(C)C)=C(C)N2 (stereo not given) | 89.2 | 93.0 | 110.5 | 87.5 | 88.9
NC(N)=N/N=C/c1ccc(OCc2ccccc2)cc1 | nt | 1.8* | nt | 1.7* | nt
SMILES | HUVEC inhibit | PTEN del growth | Lung fibro prol | bCat KO growth | H69AR inhibit
COC(=O)CN1C(=O)C(O)(CC(=O)c2ccccc2)c2ccccc21 (stereo not given) | 84.8 | 102.2 | 101.0 | 98.2 | 96.2
CCOC(=O)Cn1c2c(c(=N)c3c1CCC3)CCC2 | 95.2 | 92.2 | 96.1 | 93.8 | 95.9
O=C1C(c2ccnc3ccccc23)=C(O)c2ccccc21 | 62.4 | 6.9 | 73.0 | 9.9 | 33.6*
O=S(=O)(c1cccs1)N1CCN(CC(O)COc2cc(Cl)ccc2Cl)CC1 (stereo not given) | 72.1 | 16.9 | 93.7 | 14.0 | 74.6
CC(C)(NO)/C(=N/O)c1cccs1 | 91.4 | 111.6 | 102.8 | 106.1 | 79.7
Cc1cccc(NC(=O)c2oc(=O)c3ccccc3c2-c2ccccc2)c1C | nt | 45.6 | nt | 41.8 | nt
Cc1ccc(Cl)cc1N1CCN(CC(=O)Nc2ccc3[nH]c(=O)[nH]c3c2)CC1 | 82.8 | 99.1 | 96.6 | 95.2 | 83.1
COc1ccc(N2CCN(C(=O)CN3CCN(C(c4ccccc4)c4ccccc4)CC3)CC2)cc1 | nt | 84.5 | nt | 88.2 | nt
CCCS(=O)(=O)c1c(S(=O)(=O)CCC)c2c(C)cccn2c1C(=O)OC | 90.4 | 87.2 | 95.7 | 89.8 | 51.7
COc1ccc(N(C(=O)Cc2cccs2)C(C(=O)NC2CCCCC2)c2cccn2C)cc1 (stereo not given) | 78.2 | 83.5 | 86.0 | 90.4 | 78.1
Fc1ccc2c(Cl)c(-c3nnc(-c4cccs4)o3)sc2c1 | 51.1 | 67.9 | 24.1* | 95.5 | 11.6*
COc1ccc(OCC(=O)Nc2sc3c(c2C(=O)NCC2CCCO2)CCC3)cc1 (stereo not given) | nt | 76.3 | nt | 85.1 | nt
CCC(=O)N1CCc2cc(S(=O)(=O)CCC(=O)Nc3c(C)n(C)n(-c4ccccc4)c3=O)ccc21 | 99.6 | nt | 104.9 | nt | 99.3
CCOC(=O)c1ccccc1NC(=O)c1n[nH]c(=O)c2ccccc12 | nt | 3.1* | nt | 6.8 | nt
CN(C)CCCNC(=O)c1ccccn1 | 94.2 | 94.1 | 97.8 | 99.8 | 91.0
O=C(/C=C/c1ccncc1)c1ccc(NC(=O)c2ccccc2F)cc1 | nt | 2.0* | nt | 1.2* | nt
COc1ccc(C(CCN(Cc2ccc(OC)c(OC)c2)C(C)=O)c2ccccc2)cc1 (stereo not given) | nt | 75.4 | nt | 76.6 | nt
C=CCn1c(SCC(=O)Nc2sccc2C(N)=O)nc2ccc(Cl)cc2c1=O | 57.2 | 32.4 | 84.4 | 50.6 | 16.5*
Cc1ccc(C)c(OCc2ccc(C(=O)N3N=C(C(F)F)CC3(O)C(F)F)o2)c1 (stereo not given) | nt | 93.4 | nt | 89.8 | nt
CSc1nsc(/C=C/Nc2cccc(Cl)c2)c1C#N | 92.6 | 62.5 | 96.9 | 65.7 | 29.2*
CCOC(=O)c1[nH]c(C)c(C(=O)Nc2ccc(C)cc2C)c1C | 66.7 | 22.8 | 63.9 | 28.6 | 37.6*
CCOC(=O)N1CCC(NC(=O)c2cc3c(-c4cccc(OC)c4)nn(C)c3s2)CC1 | 74.9 | 75.4 | 93.4 | 82.2 | 10.5*
COC(=O)c1nc(NC(C)=O)n[nH]1 | 102.5 | 98.8 | 104.7 | 98.9 | 93.4
COc1cc(CC(=O)OCC(=O)c2ccc3c(c2)OCCO3)cc(OC)c1OC | 37.6 | 12.1 | 53.0 | 14.9 | 33.3*
O=C1NNC(=O)C2C3C=CC(C4CC34)C12 (stereo not given) | 99.5 | 102.9 | 105.9 | 97.1 | 98.5
O=C(CSc1nnc(-c2ccccn2)n1Cc1ccccc1)Nc1ccc2c(c1)OCO2 | 54.5 | 97.3 | 98.7 | 93.3 | 14.5*
O=C(CCNc1ccc(F)cc1)c1ccco1 | 74.7 | 52.0 | 91.1 | 64.4 | 1.1*
Cc1ccc(CS(=O)(=O)CCC(=O)NCCCOC(C)C)cc1 | 98.2 | 95.2 | 104.7 | 97.0 | 91.6
CCc1ccc(NC(=O)Cn2c(=O)n(CCCC(=O)NCc3ccco3)c(=O)c3ccccc32)cc1 | 41.4 | 91.8 | 82.2 | 98.6 | 29.7*
CCC(C)n1c(C)nc2c(c1=O)c1nc3ccccc3nc1n2CCC1=CCCCC1 (stereo not given) | 99.4 | 43.4 | 98.4 | 37.0 | 3.6*

Bioassay records: PubChem, SRMLSC
